How the values were obtained:
[1] = target: T1, Muscarinic acetylcholine receptor M1 (Homo sapiens) (UniProt P11229); test: Positive allosteric modulation of human muscarinic M1 receptor expressed CHO cells assessed as intrinsic potency of acetylcholine-induced calcium mobilization by FLIPR assay relative to control; format: functional, cell-based
T1 sequence (whole entry): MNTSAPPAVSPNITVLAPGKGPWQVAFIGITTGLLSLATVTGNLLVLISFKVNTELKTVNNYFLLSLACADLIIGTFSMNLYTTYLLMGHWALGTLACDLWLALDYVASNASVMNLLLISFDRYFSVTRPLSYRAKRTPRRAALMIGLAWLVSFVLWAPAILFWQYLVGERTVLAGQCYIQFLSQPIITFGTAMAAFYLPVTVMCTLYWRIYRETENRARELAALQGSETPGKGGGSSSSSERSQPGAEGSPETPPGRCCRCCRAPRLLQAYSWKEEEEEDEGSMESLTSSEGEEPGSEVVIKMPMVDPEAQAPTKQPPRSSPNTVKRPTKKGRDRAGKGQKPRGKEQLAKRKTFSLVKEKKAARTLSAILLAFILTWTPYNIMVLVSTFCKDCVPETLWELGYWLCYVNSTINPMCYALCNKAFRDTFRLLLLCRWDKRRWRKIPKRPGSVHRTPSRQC
Outline: (§1)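 Human M1 receptor expressed in CHO cells, with calcium mobilization read by FLIPR. Inflection point (IP, nM) and % max response are taken as the numerical average of at least two experiments. Interassay variability was ±30% for IP unless noted otherwise.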

[2] = target: T1, Muscarinic acetylcholine receptor M1 (Homo sapiens); test: Positive allosteric modulation of human muscarinic M1 receptor expressed CHO cells assessed as intrinsic potency of acetylcholine-induced calcium mobilization by FLIPR assay; format: functional, cell-based; outline: as §1
[3] = Apparent permeability of the compound; format: physicochemical; settings: not told
[4] = target: Multidrug resistance protein 1a (Rattus norvegicus, UniProt Q6PSM0); test: Activity at rat MDR1a assessed as ratio of permeability from basolateral to apical side over permeability from apical to basolateral side by cell based assay
Chain of Multidrug resistance protein 1a (Q6PSM0 whole entry): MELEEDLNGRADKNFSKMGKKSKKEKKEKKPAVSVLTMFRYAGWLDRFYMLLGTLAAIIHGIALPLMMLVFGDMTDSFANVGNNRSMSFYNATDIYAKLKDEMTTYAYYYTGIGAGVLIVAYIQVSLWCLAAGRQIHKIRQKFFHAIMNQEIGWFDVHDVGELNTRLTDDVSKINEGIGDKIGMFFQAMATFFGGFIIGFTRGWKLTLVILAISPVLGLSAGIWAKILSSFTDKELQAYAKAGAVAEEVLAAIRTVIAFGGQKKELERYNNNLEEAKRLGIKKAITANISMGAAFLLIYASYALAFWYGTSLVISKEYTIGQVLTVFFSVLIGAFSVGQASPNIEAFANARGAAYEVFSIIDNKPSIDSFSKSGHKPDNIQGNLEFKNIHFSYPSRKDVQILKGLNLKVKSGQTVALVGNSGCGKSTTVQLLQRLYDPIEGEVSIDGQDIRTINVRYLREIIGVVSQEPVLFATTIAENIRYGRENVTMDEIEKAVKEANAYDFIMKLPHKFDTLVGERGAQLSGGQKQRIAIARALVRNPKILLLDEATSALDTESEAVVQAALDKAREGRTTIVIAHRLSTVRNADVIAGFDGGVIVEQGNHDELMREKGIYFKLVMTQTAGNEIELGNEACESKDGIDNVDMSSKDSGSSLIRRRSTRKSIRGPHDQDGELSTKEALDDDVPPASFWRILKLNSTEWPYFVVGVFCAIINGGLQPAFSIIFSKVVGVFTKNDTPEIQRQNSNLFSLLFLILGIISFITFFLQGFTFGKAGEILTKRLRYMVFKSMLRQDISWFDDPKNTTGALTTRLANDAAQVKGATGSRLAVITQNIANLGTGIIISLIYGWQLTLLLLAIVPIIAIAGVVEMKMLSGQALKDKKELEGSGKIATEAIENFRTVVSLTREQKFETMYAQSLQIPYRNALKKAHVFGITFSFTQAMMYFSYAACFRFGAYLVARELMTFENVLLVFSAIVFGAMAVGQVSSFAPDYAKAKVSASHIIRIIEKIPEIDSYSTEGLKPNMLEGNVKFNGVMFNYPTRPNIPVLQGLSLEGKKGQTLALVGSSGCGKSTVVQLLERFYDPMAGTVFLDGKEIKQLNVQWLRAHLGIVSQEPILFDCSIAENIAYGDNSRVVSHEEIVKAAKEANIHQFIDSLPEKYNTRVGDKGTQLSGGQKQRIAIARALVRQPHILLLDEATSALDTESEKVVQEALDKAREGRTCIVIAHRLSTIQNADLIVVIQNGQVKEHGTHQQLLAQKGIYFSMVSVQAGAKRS

[5] = target: ATP-dependent translocase ABCB1 (Homo sapiens, UniProt P08183); test: Activity at human MDR1 assessed as ratio of permeability from basolateral to apical side over permeability from apical to basolateral side by cell based assay
Chain of ATP-dependent translocase ABCB1 (P08183 whole entry): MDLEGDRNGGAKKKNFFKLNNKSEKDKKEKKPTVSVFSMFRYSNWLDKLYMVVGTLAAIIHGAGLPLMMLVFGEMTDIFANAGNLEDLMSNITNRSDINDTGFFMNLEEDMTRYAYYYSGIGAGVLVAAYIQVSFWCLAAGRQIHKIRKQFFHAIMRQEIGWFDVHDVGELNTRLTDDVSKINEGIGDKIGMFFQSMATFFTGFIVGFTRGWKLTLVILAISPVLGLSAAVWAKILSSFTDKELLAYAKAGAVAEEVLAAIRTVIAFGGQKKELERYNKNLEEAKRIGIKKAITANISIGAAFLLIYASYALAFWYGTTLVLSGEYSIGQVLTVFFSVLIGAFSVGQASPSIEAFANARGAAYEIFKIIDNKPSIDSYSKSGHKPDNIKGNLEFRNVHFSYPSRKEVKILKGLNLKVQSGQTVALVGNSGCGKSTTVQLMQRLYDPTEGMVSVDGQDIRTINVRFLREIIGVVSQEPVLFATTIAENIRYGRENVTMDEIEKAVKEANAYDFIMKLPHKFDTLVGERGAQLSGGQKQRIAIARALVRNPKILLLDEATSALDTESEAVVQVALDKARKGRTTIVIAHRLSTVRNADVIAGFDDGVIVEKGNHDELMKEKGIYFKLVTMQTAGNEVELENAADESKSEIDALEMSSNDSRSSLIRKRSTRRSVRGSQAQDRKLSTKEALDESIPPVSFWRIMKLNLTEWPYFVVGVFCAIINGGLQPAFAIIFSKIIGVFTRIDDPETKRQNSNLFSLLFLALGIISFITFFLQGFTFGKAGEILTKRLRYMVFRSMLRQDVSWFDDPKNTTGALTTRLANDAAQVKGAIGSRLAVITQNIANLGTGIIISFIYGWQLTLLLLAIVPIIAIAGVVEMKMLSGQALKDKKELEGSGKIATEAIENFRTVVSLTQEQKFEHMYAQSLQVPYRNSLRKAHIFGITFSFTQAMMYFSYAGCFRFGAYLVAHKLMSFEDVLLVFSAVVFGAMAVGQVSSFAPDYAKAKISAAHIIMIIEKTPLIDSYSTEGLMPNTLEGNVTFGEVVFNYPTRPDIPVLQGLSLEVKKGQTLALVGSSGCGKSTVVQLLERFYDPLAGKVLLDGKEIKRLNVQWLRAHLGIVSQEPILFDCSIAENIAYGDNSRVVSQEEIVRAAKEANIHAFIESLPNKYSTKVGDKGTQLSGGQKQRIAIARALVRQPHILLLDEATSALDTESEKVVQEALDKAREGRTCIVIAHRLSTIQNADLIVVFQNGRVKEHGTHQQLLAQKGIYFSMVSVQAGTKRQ

Brain = test: Drug level in Sprague-Dawley rat brain at 10 mg/kg, po; format: ADME, organism-based; design: dose 10 mg/kg, route oral; settings: in vivo, read-out: Drug uptake; further: time not given here
[6] = Ratio of drug level in brain to plasma in Sprague-Dawley rat at 10 mg/kg, po; format: ADME, organism-based; design: dose 10 mg/kg, route oral; settings: read-out: BPR
[7] = Ratio of drug level in cerebrospinal fluid in Sprague-Dawley rat at 10 mg/kg, po to unbound fraction in rat plasma; format: ADME, organism-based, CSF/Plasma; design: dose 10 mg/kg, route oral; settings: in vivo
[8] = Plasma protein binding in rat plasma; format: ADME, cell-free; settings: read-out: PPB (converted)
Cerebrospinal fluid = test: Drug level in Sprague-Dawley rat cerebrospinal fluid at 10 mg/kg, po; format: ADME, organism-based; design: dose 10 mg/kg, route oral; settings: in vivo, read-out: Drug uptake; further: time not given here
Plasma = test: Plasma concentration in Sprague-Dawley rat at 10 mg/kg, po; format: ADME, organism-based; design: dose 10 mg/kg, route oral; settings: in vivo; further: time not given here
[9] = target: T1, Muscarinic acetylcholine receptor M1 (Homo sapiens); test: Positive allosteric modulation of human muscarinic M1 receptor expressed CHO cells assessed as intrinsic potency of acetylcholine-induced calcium mobilization by FLIPR assay relative to acetylcholine; format: functional, cell-based; outline: as §1

| SMILES | %max [1] [%] | Activity [2] [nM] | Papp [3] [×10⁻⁶ cm/s] | Ratio [4] | Ratio [5] | concentration (Brain) [nM] | Kp [6] | Ratio [7] | fraction unbound [8] | concentration (Cerebrospinal fluid) [nM] | concentration (Plasma) [µM] | fold change (FC) [9] |
| --- | --- | --- | --- | --- | --- | --- | --- | --- | --- | --- | --- | --- |
| C=CCOc1c(C(=O)N[C@H]2CCCC[C@@H]2O)cc(Cc2ccc(Cl)nc2)c2ccccc12 | 68 | 1100 |  |  |  |  |  |  |  |  |  |  |
| CC(=O)Oc1c(C(=O)N[C@H]2CCCC[C@@H]2O)cc(Cc2ccc(Cl)nc2)c2ccccc12 | 18 | > 10000 |  |  |  |  |  |  |  |  |  |  |
| COc1c(C(=O)N[C@H]2CCCC[C@@H]2O)cc(Cc2ccc(SC)nc2)c2ccccc12 | 76 | 170 |  |  |  |  |  |  |  |  |  |  |
| C=Cc1ccc(Cc2cc(C(=O)N[C@H]3CCCC[C@@H]3O)c(OC)c3ccccc23)cn1 | 88 | 74 |  |  |  |  |  |  |  |  |  |  |
| COc1c(C(=O)N[C@H]2CCCC[C@@H]2O)cc(Cc2ccc(-c3cccnc3)nc2)c2ccccc12 | 73 | 24 | 28 | 1.5 | 0.9 | 860 | 0.2 | 0.38 | 0.006 | 11 | 4.9 | 10 |
| CCc1c(C(=O)N[C@H]2CCCC[C@@H]2O)cc(Cc2ccc(Cl)nc2)c2ccccc12 | 47 | 7400 |  |  |  |  |  |  |  |  |  |  |
| CCOc1c(C(=O)N[C@H]2CCCC[C@@H]2O)cc(Cc2ccc(Cl)nc2)c2ccccc12 | 37 | 980 |  |  |  |  |  |  |  |  |  |  |
| COc1c(C(=O)N[C@H]2CCCC[C@@H]2O)cc(Cc2ccc(-c3cnn(C)c3)nc2)c2ccccc12 | 77 | 17 | 27 | 1.4 | 1.1 | 1600 | 0.06 |  | 0.001 |  | 29 |  |
| COc1ccc(Cc2cc(C(=O)N[C@H]3CCCC[C@@H]3O)c(OC)c3ccccc23)cn1 | 85 | 140 |  |  |  |  |  |  |  |  |  |  |
| CCc1ccc(Cc2cc(C(=O)N[C@H]3CCCC[C@@H]3O)c(OC)c3ccccc23)cn1 | 73 | 190 |  |  |  |  |  |  |  |  |  |  |
| COc1ccc(Cc2cc(C(=O)O)c(OC)c3ccccc23)cc1 |  | 3330 |  |  |  |  |  |  |  |  |  |  |

Second part, the molecule after the results:

| %max [1] [%] | Activity [2] [nM] | Papp [3] [×10⁻⁶ cm/s] | Ratio [4] | Ratio [5] | concentration (Brain) [nM] | Kp [6] | Ratio [7] | fraction unbound [8] | concentration (Cerebrospinal fluid) [nM] | concentration (Plasma) [µM] | fold change (FC) [9] | SMILES |
| --- | --- | --- | --- | --- | --- | --- | --- | --- | --- | --- | --- | --- |
| 35 | 9100 |  |  |  |  |  |  |  |  |  |  | O=C(N[C@H]1CCCC[C@@H]1O)c1cc(Cc2ccc(Cl)nc2)c2ccccc2c1O |
|  |  | 29 | 21.1 | 11.1 |  |  |  |  |  |  |  | N#CC1(c2ccccn2)CCN(Cc2cc(C(=O)N[C@H]3CCCC[C@@H]3O)c(=O)n3ccccc23)CC1 |
| 83 | 87 | 31 | 3.2 | 1.7 | 370 | 0.17 | 0.34 | 0.014 | 8.7 | 2.1 |  | COc1c(C(=O)N[C@H]2CCCC[C@@H]2O)cc(Cc2ccc(-n3cccn3)nc2)c2ccccc12 |
| 62 | 303 | 31 | 2.3 | 1.7 |  |  |  |  |  |  |  | COc1c(C(=O)N[C@H]2CCCC[C@@H]2O)cc(CN2CCC(C#N)(c3ccccn3)CC2)c2ccccc12 |
| 57 | 4000 |  |  |  |  |  |  |  |  |  |  | COc1c(C(=O)N[C@H]2CCCC[C@@H]2O)cc(CN2CCN(c3cc4ccccc4cn3)CC2)c2ccccc12 |
| 83 | 3900 |  |  |  |  |  |  |  |  |  |  | COc1c(C(=O)N[C@H]2CCCC[C@@H]2O)cc(CN2CCN(c3cnn(C)c3)CC2)c2ccccc12 |
| 93 | 121 | 35 | 2.1 | 1.6 | 1200 | 0.21 | 0.9 | 0.016 | 91 | 6.02 | 100 | COc1c(C(=O)N[C@H]2CCCC[C@@H]2O)cc(Cc2ccc(C)nc2)c2ccccc12 |
| 74 | 260 | 32 | 1.9 | 1.3 | 420 | 0.22 | < 0.1 | 0.1 | 5 | 2.06 |  | COc1c(C(=O)N[C@H]2CCCC[C@@H]2O)cc(Cc2ccc(Cl)nc2)c2ccccc12 |
|  | 5400 |  |  |  |  |  |  |  |  |  |  | COc1c(C(=O)O)cc(CN2CCC(C#N)(c3ccccn3)CC2)c2ccccc12 |
